The record followed here is ChEMBL document CHEMBL4033789, “Discovery of a New Four-Leaf Clover-Like Ligand as a Potent c-MYC Transcription Inhibitor Specifically Targeting the Promoter G-Quadruplex” (J Med Chem, 2018).

The source made the active and inactive calls. The rule behind the calls is not given here.

Data set [1] in a line: Stabilization of c-Myc promoter pu22 G-quadruplex DNA (unknown origin) assessed as change in melting temperature at 15 uM by circular dichroism spectroscopic assay. A digest of the protocol: (§1)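 CD melting of 3 µM annealed G-quadruplex with or without 15 µM ligand in 10 mM Tris-HCl pH 7.2 with 2 mM KCl (50 mM KCl for htg22 and HRAS); read every 5 °C over 25–95 °C, heating 1 °C/min.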

The nature of data set [2]: Stabilization of c-Kit1 promoter G-quadruplex DNA (unknown origin) assessed as effect on melting temperature at 15 uM by circular dichroism spectroscopic assay. Format: ADME. In short, it runs like this:
as §1

A short description of data set [3]: Stabilization of KRAS promoter G-quadruplex DNA (unknown origin) assessed as effect on melting temperature at 15 uM by circular dichroism spectroscopic assay. Format: ADME. In short, it runs like this: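 G-quadruplex at 3 µM, with or without 15 µM compound, in 10 mM Tris-HCl pH 7.2 containing 2 mM KCl; CD recorded every 5 °C from 25 to 95 °C at a heating rate of 1 °C/min.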

Data set [4] is described as follows: Stabilization of c-Myc mutant promoter DNA (unknown origin) transfected in human SiHa cells assessed as reduction in gene transcription at 1.25 to 2.5 uM after 24 hrs by dual-luciferase reporter gene assay. The format is cell-based. In short, it runs like this:
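SiHa cells transfected with psiCHECK2 carrying wild-type or mutant c-MYC promoter driving Renilla luciferase, firefly luciferase on same plasmid; compound added 4 h post-transfection, incubated further at 37 °C; Renilla signal normalized to firefly; three repeats, mean ± SEM.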

The species named for data set [5] is Homo sapiens. Description: Stabilization of c-Myc promoter G-quadruplex DNA in human Raji cells assessed as downregulation of exon 2 transcriptional level after 6 hrs by RT-PCR analysis. The format is cell-based. In short, it runs like this: (§2)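 RAJI and CA46 cells treated 6 h over a concentration range; total RNA reverse-transcribed (oligo dT18, M-MLV, 42 °C 1 h then 85 °C 5 min); exon 1 and exon 2 amplified by real-time PCR with exon-specific primers, products run on 1% agarose gel; three repeats.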

For data set [6], the species on record is Homo sapiens. Description: Stabilization of c-Myc promoter G-quadruplex DNA in human CA46 cells assessed as downregulation of exon 1 transcriptional level at 1.25 to 5 uM after 6 hrs by RT-PCR analysis. Format: cell-based. A digest of the protocol:
as §2

Data set [7] relates to SiHa. Description: Cytotoxicity against human SiHa cells assessed as reduction in cell viability after 24 hrs by MTT assay. The format is functional, cell-based. A digest of the protocol: (§3)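 Cells seeded at 5.0×10^3 per well, exposed to compound for 24 h; MTT (2.5 mg/mL) added for 4 h, formazan dissolved in DMSO, OD read at 570 nm. Triplicate; IC50 from curves of mean OD against concentration.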

In the next data set the test system is HeLa. Description: Cytotoxicity against human HeLa cells assessed as reduction in cell viability after 24 hrs by MTT assay. The format is functional, cell-based. In short, it runs like this:
as §3

Data set [8] has as its system BJ. Description: Cytotoxicity against human BJ cells assessed as cell growth inhibition at 1.2 to 3 uM after 130 hrs by RTCA assay. The format is cell-based. A digest of the protocol: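 Cells seeded at 2000 per well on impedance plates, settled 20 min at room temperature, profiled 24 h; medium then replaced with compound-containing medium and cells monitored to 130 h total. Cell index normalized to 1.0 at the time point just before compound addition.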

The test system of data set [9] is BJ. Description: Antiproliferative activity against human BJ cells assessed as reduction in colony formation at 0.5 uM measured on day 8 by crystal violet-staining based assay. Format: cell-based. A digest of the protocol:
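Cells seeded at 300 per well in six-well plates, exposed to compound at 37 °C, 5% CO2, with drug-containing medium replaced every 2 days; after 8 days of culture, colonies fixed with methanol and stained with crystal violet.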

Data set [10] has as its system SiHa. Description: Induction of cell cycle arrest in human SiHa cells assessed as accumulation at G0/G1 phase after 12 hrs by propidium iodide-staining based FACS analysis. Format: functional. A digest of the protocol: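 SiHa cells treated 12 h, fixed in 70% ethanol at 4 °C overnight, stained with 50 µg/mL PI plus 75 KU/mL RNase A in PBS for 30 min in the dark at room temperature; flow cytometry, 1.6×10^4 events per sample, cell cycle distribution analyzed.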

For data set [11], the system named is SiHa. Description: Induction of apoptosis in human SiHa cells assessed as early apoptotic cells at 5 uM after 24 hrs by Annexin V-FITC/propidium iodide-staining based flow cytometric analysis. The format is functional.
Data set [12] can be described thus: Stabilization of VEGF G-quadruplex DNA in human SiHa cells assessed as effect on VEGF mRNA level at 1.25 to 5 uM fter 6 hrs by RT-PCR method. Format: ADME, cell-based. In short, it runs like this: (§4)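 SiHa cells (2.0×10^5) dosed 6 h; total RNA reverse-transcribed with oligo dT18 primer and M-MLV (42 °C 1 h, 85 °C 5 min); PCR 95 °C 5 min then 30 cycles (95 °C 30 s, 58 °C 30 s, 72 °C 40 s); products checked on agarose gel.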

Data set [13] is described as follows: Stabilization of c-Kit G-quadruplex DNA in human SiHa cells assessed as effect on c-Kit mRNA level at 1.25 to 5 uM fter 6 hrs by RT-PCR method. Format: ADME, cell-based. In short, it runs like this:
as §4

Data set [14] in a line: Stabilization of KRAS G-quadruplex DNA in human SiHa cells assessed as effect on […] mRNA level at 1.25 to 5 uM fter 6 hrs by RT-PCR method. The format is ADME, cell-based. In short, it runs like this: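 SiHa cells (2.0×10^5 per well) treated 6 h; total RNA (2 µg) reverse-transcribed with oligo dT18 and M-MLV at 42 °C for 1 h, 85 °C for 5 min; PCR: 95 °C 5 min, then 30 cycles of 95 °C 30 s, 58 °C 30 s, 72 °C 40 s; products checked on agarose gel.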

Data set [15] relates to SiHa. Description: Induction of cell cycle arrest in human SiHa cells assessed as downregulation of Cyclin D1 protein levels after 24 hrs by Western blot analysis. Format: functional, cell-based. A digest of the protocol: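 SiHa cells (2.0×10^5 per well) treated 24 h, lysed at 4 °C for 30 min, supernatant cleared at 15,000 rpm; protein measured by BCA, 30 µg resolved on 10% SDS-PAGE, transferred to nitrocellulose, blocked in 5% milk/TBS-Tween 1 h, primary antibodies overnight at 4 °C, HRP secondaries 2 h at room temperature.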

The subject of data set [16] is SiHa. Description: Antitumor activity against human SiHa cells xenografted in nude BALB/c mouse assessed as tumor growth inhibition at 20 mg,kg, ip administered every other day for 24 days. The format is functional. A digest of the protocol: (§5)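 BALB/c nude mice (5 weeks old) given 1×10^7 SiHa cells subcutaneously in right flank; at ~50 mm3 tumor volume, randomized (10 per group) and dosed intraperitoneally every other day for 24 days; controls got equal-volume saline. Caliper volume as 1/2 × length × width2; tumors weighed at end; inhibition rate = (1 − mean treated tumor weight/mean control tumor weight) × 100%.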

In data set [17] the test system is SiHa. Description: Antitumor activity against human SiHa cells xenografted in nude BALB/c mouse assessed as tumor growth inhibition at 10 mg,kg, ip administered every other day for 24 days. The format is functional. In short, it runs like this: as §5
Data set [18] can be described thus: Binding affinity to 1 uM KRAS promoter G-quadruplex DNA (unknown origin) at 1 uM after 1 min by fluorescence spectroscopic analysis. Format: ADME. A digest of the protocol:
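Fluorescence emission spectra of 1 µM compound mixed with 1 µM pre-annealed oligonucleotide (G-quadruplexes folded in 100 mM KCl by heating to 95 °C for 5 min, slow cooling), in Tris-HCl buffer.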

Another data set concerns Mus musculus. Description: In vivo stabilization of c-Myc G-quadruplex DNA in human SiHa cells xenografted in nude BALB/c mouse assessed as decrease in c-Myc expression at 20 mg/kg, ip administered every other day for 24 days by immunohistochemistry. The format is functional, organism-based.

Consider `CCn1c2ccccc2c2cc(-c3nc(-c4ccc(N5CCN(C)CC5)cc4)c(-c4ccc(N5CCN(C)CC5)cc4)n3-c3ccc(OC)cc3)ccc21`, for which the ΔTm in data set [1] is 20 °C. Further, the Activity result was “Not Active” in data set [2]; “Not Active” in data set [3]; “Dose-dependent effect” in the data set listed under Homo sapiens [5]; “Non-Toxic” in the data set with BJ [9]; “Dose-dependent effect” in the data set with SiHa [10]; 22% in the data set with SiHa [11]. Also, the Activity entry is “Not Active” in [12]; “Not Active” in data set [13]; “Not Active” in [14]; “Dose-dependent effect” in the data set with SiHa [15]; “Not Active” in data set [18]. In addition, in data set [4], the outcome was inactive. The result in the data set filed under Homo sapiens [6] and with Mus musculus was Active. Moreover, the figures for the IC50 in the data set with SiHa [7] and with HeLa were 3300 nM and 2100 nM, respectively. The “growth inhibition (GI)” value in the data set with BJ [8] is “Non-Toxic”. The TGI is listed as 69% with SiHa [16] and 64% in the data set with SiHa [17].
